# Laboratory results from ChEMBL document CHEMBL2311304, “Design, synthesis and in vitro and in vivo antitumor activities of novel bivalent β-carbolines” (Eur J Med Chem, 2013).
# How the values were obtained:
# [1] = test system: H22; assay: Antitumor activity in mouse H22 liver cancer cells inoculated mouse assessed as tumor inhibition rate at one fifth of LD50 concentration once a day for consecutive 7 days by ip; type: functional; parameters: scale not given: the % may be the effect or the level left
# Outline: (§1)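 Each tumour line was first grown in mice for 7 days, then harvested. Viable cells (2 × 10^6 per mouse) were injected s.c. into the armpit. Dosing began 24 h later: i.p., about one fifth of LD50, daily for 7 days, 10 female mice per group. […] Body weight was recorded every 3 days. Tumours were excised and weighed on day 21 to give inhibition rate.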
# [2] = test system: B16; assay: Antitumor activity in mouse B16 melanoma cell lines cells inoculated mouse assessed as tumor inhibition rate at one fifth of LD50 concentration once a day for consecutive 7 days by ip; type: functional; parameters: scale not given: the % may be the effect or the level left; outline: as §1
# [3] = Antitumor activity in mouse Sarcoma 180 cells inoculated mouse assessed as tumor inhibition rate at one fifth of LD50 concentration once a day for consecutive 7 days by ip; type: functional; parameters: scale not given: the % may be the effect or the level left; outline: as §1
# [4] = Antitumor activity in mouse Lewis lung cancer cells inoculated mouse assessed as tumor inhibition rate at one fifth of LD50 concentration once a day for consecutive 7 days by ip; type: functional, Cancer cell lines; parameters: scale not given: the % may be the effect or the level left; outline: as §1
# [5] = test system: CT26; assay: Antitumor activity in mouse CT26 colon cancer cells inoculated mouse assessed as tumor inhibition rate at one fifth of LD50 concentration once a day for consecutive 7 days by ip; type: functional; parameters: scale not given: the % may be the effect or the level left; outline: as §1
# [6] = test system: Mus musculus; assay: Toxicity in C57BL/6 mouse assessed as maximum weight loss at 30 mg/kg, ip; type: organism-based; parameters: dose 30 mg/kg, route intraperitoneal; conditions: in vivo
# Outline: (§2)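 Tumor-bearing mice, 10 females per group, were inoculated s.c. in the armpit with 2 × 10^6 viable tumor cells. Compound was given i.p. once daily for 7 consecutive days, starting 24 h after inoculation. […] Body weight was recorded every 3 days until sacrifice on day 21.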
# [7] = test system: Mus musculus; assay: Toxicity in C57BL/6 mouse assessed as liver damage at 1 to 500 mg/kg, ip for 14 days; type: organism-based; parameters: dose 1-500 mg/kg, route intraperitoneal; conditions: in vivo, 336 h
# Outline: (§3)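 Healthy C57BL/6 mice (9–12 weeks, 18–22 g) were fasted overnight with free access to water. Each received a single i.p. dose of 1.0–500 mg kg-1 in 0.5% CMC-Na, 10 mice per group (5 male, 5 female). Mice were watched continuously for 2 h, intermittently to 24 h, then occasionally to 14 days for tremor, twitch, jumping and supination. At day 14 they were killed and heart, liver and kidneys were examined macroscopically.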
# [8] = test system: Mus musculus; assay: Toxicity in C57BL/6 mouse assessed as kidney damage at 1 to 500 mg/kg, ip for 14 days; type: organism-based; parameters: dose 1-500 mg/kg, route intraperitoneal; conditions: in vivo, 336 h; outline: as §3
# [9] = test system: Mus musculus; assay: Toxicity in C57BL/6 mouse assessed as heart damage at 1 to 500 mg/kg, ip for 14 days; type: organism-based; parameters: dose 1-500 mg/kg, route intraperitoneal; conditions: in vivo, 336 h; outline: as §3
# [10] = test system: Mus musculus; assay: Neurotoxicity in C57BL/6 mouse at 1 to 500 mg/kg, ip for 14 days; type: toxicity, organism-based; parameters: dose 1-500 mg/kg, route intraperitoneal; conditions: in vivo, 336 h; outline: as §3
# [11] = test system: SK-OV-3; assay: Cytotoxicity against human ovary adenocarcinoma SKOV3 cells assessed as reduction in optical density by MTT assay; type: functional, cell-based; conditions: SK-OV-3, Female gonad
# Outline: (§4)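 Cells were cultured in RPMI-1640 with 10% (v/v) fetal calf serum, 100 µg ml-1 penicillin and 100 µg ml-1 streptomycin at 37 °C in humidified 5% CO2. Compounds were dissolved in DMSO, with final DMSO at 2% (v/v) or lower. MTT staining was used, with three replicate wells per point. IC50 is the concentration giving a 50% drop in optical density versus untreated cells.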
# [12] = test system: KB; assay: Cytotoxicity against human epidermoid carcinoma of the nasopharynx KB cells assessed as reduction in optical density by MTT assay; type: functional, cell-based; outline: as §4
# [13] = test system: 769-P; assay: Cytotoxicity against human renal carcinoma 769-P cells assessed as reduction in optical density by MTT assay; type: functional, cell-based; outline: as §4
# [14] = test system: A-375; assay: Cytotoxicity against human malignant melanoma A375 cells assessed as reduction in optical density by MTT assay; type: functional, cell-based; outline: as §4
# [15] = test system: BGC-823; assay: Cytotoxicity against human gastric carcinoma BGC823 cells assessed as reduction in optical density by MTT assay; type: functional, cell-based; outline: as §4
# [16] = test system: Mus musculus; assay: Toxicity in C57BL/6 mouse assessed as maximum weight loss at 40 mg/kg, ip; type: organism-based; parameters: dose 40 mg/kg, route intraperitoneal; conditions: in vivo; outline: as §2
# [17] = Acute toxicity in ip treated C57BL/6 mouse for 14 days; type: organism-based; conditions: in vivo
# Outline: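 C57BL/6 mice (9–12 weeks, 18–22 g) were fasted overnight with free water. They received single i.p. doses of 1.0–500 mg kg-1 in 0.5% CMC-Na, 10 mice per group (5 male, 5 female). Mice were watched continuously for 2 h, then intermittently to 24 h, then occasionally to 14 days. Heart, liver and kidneys were checked macroscopically. LD50 was derived graphically.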
# [18] = test system: Mus musculus; assay: Toxicity in C57BL/6 mouse assessed as maximum weight loss at 10 mg/kg, ip; type: organism-based; parameters: dose 10 mg/kg, route intraperitoneal; conditions: in vivo
# [19] = test system: Mus musculus; assay: Toxicity in C57BL/6 mouse assessed as maximum weight loss at 50 mg/kg, ip; type: organism-based; parameters: dose 50 mg/kg, route intraperitoneal; conditions: in vivo
# [20] = test system: Mus musculus; assay: Toxicity in C57BL/6 mouse assessed as maximum weight loss at 7.5 mg/kg, ip; type: organism-based; parameters: dose 7.5 mg/kg, route intraperitoneal; conditions: in vivo
SMILES,Activity [1] [%],Activity [2] [%],Activity [3] [%],Activity [4] [%],Activity [5] [%],Activity [6] [%],Activity [7],Activity [8],Activity [9],Activity [10],IC50 [11] [µM],IC50 [12] [µM],IC50 [13] [µM],IC50 [14] [µM],IC50 [15] [µM],Activity [16] [%],LD50 at 336 h [17] [mg/kg],Activity [18] [%],Activity [19] [%],Activity [20] [%]
c1ccc2c(c1)c1ccncc1n2CCCCCn1c2ccccc2c2ccncc21,40.4,26.1,43.8,42.5,48.6,10,Non-toxic,Non-toxic,Non-toxic,Non-toxic,> 200,> 200,15.3,10.2,23.5,–,–,–,–,–
COc1cc(-c2nccc3c4ccccc4n(CCCCCCn4c5ccccc5c5ccnc(-c6cc(OC)c(OC)c(OC)c6)c54)c23)cc(OC)c1OC,–,–,–,43.3,45.8,–,Non-toxic,Non-toxic,Non-toxic,Non-toxic,> 200,> 200,16.8,5.9,> 200,7.2,200,–,–,–
COc1ccc2c3ccnc(C)c3n(CCCCn3c4cc(OC)ccc4c4ccnc(C)c43)c2c1,–,–,–,38.1,45.5,–,Non-toxic,Non-toxic,Non-toxic,Non-toxic,7.1,2.8,65.6,6.2,75.7,–,–,7.7,–,–
Cc1nccc2c3ccc(OC(C)C)cc3n(CCCCCCn3c4cc(OC(C)C)ccc4c4ccnc(C)c43)c12,39.7,20.5,40.6,49.6,51.2,–,Non-toxic,Non-toxic,Non-toxic,Non-toxic,17.1,19.8,95.4,18.5,194,10.2,–,–,–,–
c1cncc(-c2nccc3c4ccccc4n(CCCCCCn4c5ccccc5c5ccnc(-c6cccnc6)c54)c23)c1,35,24.3,40.5,43.2,50.6,–,Non-toxic,Non-toxic,Non-toxic,Non-toxic,14.9,13.3,> 200,5.3,14.1,–,–,–,11.9,–
c1ccc2c(c1)c1ccncc1n2CCCCCCn1c2ccccc2c2ccncc21,31.2,24.8,–,37.7,32.4,–,Non-toxic,Non-toxic,Non-toxic,Non-toxic,38.9,13.9,12.8,10.8,13.8,15,200,–,–,–
CCOC(=O)c1cc2c(cn1)[nH]c1ccccc12,–,–,35.2,–,–,–,–,–,–,Non-toxic,92.6,> 200,175,> 200,> 200,–,32.6,11.8,–,–
O=P1(N(CCCl)CCCl)NCCCO1 (centres undefined) [CYCLOPHOSPHAMIDE ANHYDROUS],83.8,86.5,85.6,97.8,97.2,–,–,–,–,–,–,–,–,–,–,–,–,–,7.7,–
COc1ccc2c(c1)[nH]c1c(C)nccc12 [HARMINE],–,–,15.3,34.1,–,–,–,–,–,Toxic,74.6,57.8,48.9,72.5,63.2,–,–,–,–,8.5
